According to ChEMBL document CHEMBL2163294, “2-(N-Benzyl-N-phenylsulfonamido)alkyl amide derivatives as γ-secretase inhibitors” (Bioorg Med Chem Lett, 2012):

Key:
[1] = Inhibition of gamma-secretase
Mus musculus [2] = test: Antialzheimer activity in Tg2576 mouse assessed as reduction in plasma amyloid-beta40 level at 200 umol/kg, po measured at 180 mins; type: functional; details: 3 h
Summary of the method: (§1)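 Transgenic mice received a single 200 µmol/kg dose. […] Test-compound concentrations in brain and plasma (nM) were measured at the same time point.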

[3] = Inhibition of gamma-secretase-mediated amyloid beta42 production by GS H4-8 SW1-42 assay
Liver = test: Metabolic stability in mouse liver microsomes; type: ADME, Microsome
Liver microsomes = test: Metabolic stability in human liver microsomes; type: ADME, Microsome
[4] = Drug uptake in Tg2576 mouse brain at 200 umol/kg, po measured at 180 mins; type: ADME, organism-based; details: read-out: Drug uptake; summary of the method: as §1
[5] = Plasma concentration in Tg2576 mouse at 200 umol/kg, po measured at 180 mins; type: ADME, organism-based; summary of the method: as §1
Mus musculus [6] = test: Antialzheimer activity in Tg2576 mouse assessed as reduction in brain amyloid-beta40 level at 200 umol/kg, po measured at 180 mins; type: functional; details: 3 h; summary of the method: as §1
Gamma-secretase = test: Inhibition of human gamma-secretase expressed in IMR32 cell membranes using MBPC-125 Swedish as substrate assessed as inhibition of amyloid beta40 production after 2 hrs by ELISA; details: imr-32

SMILES | IC50 ([3]; read-out: IC50) | other results
NC(=O)[C@@H](CCC(F)(F)F)N(Cc1ccc(-c2ncon2)cc1F)S(=O)(=O)c1ccc(Cl)cc1 |  | IC50 [1]: 0.3 nM
COc1ccc(CN([C@H](CC(C)C)C(N)=O)S(=O)(=O)c2ccc(Cl)cc2)cc1 |  | IC50 (Gamma-secretase): 0.19 nM
COc1ccc(CN([C@@H](CC(C)C)C(N)=O)S(=O)(=O)c2ccc(Cl)cc2)cc1 | 315 nM | 
COc1ccc(CN([C@H](CC(C)C)C(=O)N(C)C)S(=O)(=O)c2ccc(Cl)cc2)cc1 | 1100 nM | 
CNC(=O)[C@@H](CC(C)C)N(Cc1ccc(OC)cc1)S(=O)(=O)c1ccc(Cl)cc1 | 380 nM | 
COc1ccc(CN([C@H](CC(C)C)C(=O)NO)S(=O)(=O)c2ccc(Cl)cc2)cc1F | 19 nM | 
COc1ccc(CN([C@H](CC(C)C)C(=O)N(C)OC)S(=O)(=O)c2ccc(Cl)cc2)cc1 | 160 nM | 
COc1ccc(CN([C@H](CC(C)C)C(=O)NN)S(=O)(=O)c2ccc(Cl)cc2)cc1 | 53 nM | 
CC(C)C[C@H](C(=O)NN)N(Cc1ccc(C(F)(F)F)cc1)S(=O)(=O)c1ccc(Cl)cc1 | 110 nM | 
COc1ccc(CN([C@H](CC(C)C)c2nc(C)no2)S(=O)(=O)c2ccc(Cl)cc2)cc1 | 2200 nM | 
COc1ccc(CN([C@H](CC(C)C)c2nc(C)ns2)S(=O)(=O)c2ccc(Cl)cc2)cc1 | 1200 nM | 
COc1ccc(CN([C@H](CC(C)C)C(=O)O)S(=O)(=O)c2ccc(Cl)cc2)cc1F | 220 nM | 
COc1ccc(CN(C(=O)c2ccc(Cl)cc2)[C@H](CC(C)C)C(N)=O)cc1F |  | IC50 [3]: Not Active
COc1ccc(CN(C(=O)Nc2ccccc2)[C@H](CC(C)C)C(N)=O)cc1F | 1100 nM | 
COc1ccc(CN([C@H](CC(C)C)C(N)=O)S(=O)(=O)c2ccccc2)cc1F | 1.7 nM | 
COc1ccc(CN([C@H](CC(C)C)C(N)=O)S(=O)(=O)c2cccc(Cl)c2)cc1F | 7 nM | 
CC(C)C[C@H](C(N)=O)N(Cc1ccc(C#N)cc1)S(=O)(=O)c1ccc(F)cc1 | 2.7 nM | 
Cc1ccc(S(=O)(=O)N(Cc2ccc(C#N)cc2)[C@H](CC(C)C)C(N)=O)cc1 | 2.8 nM | 
COc1ccc(CN([C@H](CC(C)C)C(N)=O)S(=O)(=O)c2cccc(C)c2)cc1F | 9.2 nM | 
CCN([C@H](CC(C)C)C(N)=O)S(=O)(=O)c1ccc(Cl)cc1 | 2.3 nM | 

SMILES | IC50 ([3]; read-out: IC50) | other results
CC(C)C[C@H](C(N)=O)N(CC1CCN(Cc2ccccc2)CC1)S(=O)(=O)c1ccc(Cl)cc1 | 17 nM | 
CC(C)C[C@H](C(N)=O)N(CCSC(C)(C)C)S(=O)(=O)c1ccc(Cl)cc1 | 4.2 nM | 
CC(C)C[C@H](C(N)=O)N(CCCCN1CCOCC1)S(=O)(=O)c1ccc(Cl)cc1 | 9.9 nM | 
CC(C)C[C@H](C(N)=O)N(CCCCCCN1CCOCC1)S(=O)(=O)c1ccc(Cl)cc1 | 3.5 nM | 
CC(C)C[C@H](C(N)=O)N(CCCCCCn1ccnc1)S(=O)(=O)c1ccc(Cl)cc1 | 4.9 nM | 
COc1ccccc1CN([C@H](CC(C)C)C(N)=O)S(=O)(=O)c1ccc(Cl)cc1 | 23 nM | 
CC(C)C[C@H](C(N)=O)N(Cc1ccc(CN(C)C)cc1)S(=O)(=O)c1ccc(Cl)cc1 | 7.7 nM | 
COc1ccc(CN(CC(N)=O)S(=O)(=O)c2ccc(Cl)cc2)cc1F | 2000 nM | 
COc1ccc(CN([C@H](C)C(N)=O)S(=O)(=O)c2ccc(Cl)cc2)cc1F | 5.3 nM | 
CC[C@H](C(N)=O)N(Cc1ccc(C#N)cc1)S(=O)(=O)c1ccc(Cl)cc1 | 4.4 nM | 
CCC[C@H](C(N)=O)N(Cc1ccc(C#N)cc1)S(=O)(=O)c1ccc(Cl)cc1 | 2.6 nM | 
CCCC[C@H](C(N)=O)N(Cc1ccc(C#N)cc1)S(=O)(=O)c1ccc(Cl)cc1 | 1 nM | 
COc1ccc(CN([C@@H](C(N)=O)C(C)C)S(=O)(=O)c2ccc(Cl)cc2)cc1F | 1.4 nM | 
COc1ccc(CN([C@H](Cc2ccccc2)C(N)=O)S(=O)(=O)c2ccc(Cl)cc2)cc1 | 390 nM | 
CSCC[C@H](C(N)=O)N(Cc1ccc(C#N)cc1)S(=O)(=O)c1ccc(Cl)cc1 | 19 nM | 
C[S+]([O-])CC[C@H](C(N)=O)N(Cc1ccc(C#N)cc1)S(=O)(=O)c1ccc(Cl)cc1 (stereo not given in full) | 1800 nM | 
CS(=O)(=O)CC[C@H](C(N)=O)N(Cc1ccc(C#N)cc1)S(=O)(=O)c1ccc(Cl)cc1 | 4300 nM | 
COC[C@H](C(N)=O)N(Cc1ccc(C#N)cc1)S(=O)(=O)c1ccc(Cl)cc1 | 48 nM | 
CC(C)(C)C(=O)C[C@H](C(N)=O)N(Cc1ccc(C#N)cc1)S(=O)(=O)c1ccc(Cl)cc1 | 54 nM | 
COc1ccc(CN([C@@H]2CCCCNC2=O)S(=O)(=O)c2ccc(Cl)cc2)cc1 |  | inhibition in vivo at 200 µmol/kg (Mus musculus [2]): 47%; Stability (Liver): 0.22 nmol/min/mg; Stability (Liver microsomes): 0.23 nmol/min/mg; concentration at 3 h [4]: 2200 nM; concentration at 3 h [5]: 280 nM; inhibition in vivo at 200 µmol/kg (Mus musculus [6]): 49%

Second part, led by results:

IC50 ([3]; read-out: IC50) | SMILES | other results
0.94 nM | N#Cc1ccc(CN([C@H](CC2CC2)C(N)=O)S(=O)(=O)c2ccc(Cl)cc2)cc1 | inhibition in vivo at 200 µmol/kg (Mus musculus [2]): 81%; Stability (Liver): 0.17 nmol/min/mg; Stability (Liver microsomes): 0.16 nmol/min/mg; concentration at 3 h [4]: 2800 nM; concentration at 3 h [5]: 8600 nM; inhibition in vivo at 200 µmol/kg (Mus musculus [6]): 75%
0.15 nM | COc1ccc(CN([C@H](CC(C)C)C(N)=O)S(=O)(=O)c2ccc(Cl)cc2)cc1F | 
0.26 nM | COc1ccc(CN([C@H](CC(C)C)C(N)=O)S(=O)(=O)c2ccc(F)cc2)cc1F | 
0.45 nM | COc1ccc(CN([C@H](CC(C)C)C(N)=O)S(=O)(=O)c2ccc(C)cc2)cc1F | 
0.27 nM | COc1ccc(CN([C@H](CC(C)C)C(N)=O)S(=O)(=O)c2ccc(C(F)(F)F)cc2)cc1F | 
0.41 nM | CC(C)C[C@H](C(N)=O)N(CCCc1ccccc1)S(=O)(=O)c1ccc(Cl)cc1 | 
0.79 nM | CC(C)C[C@H](C(N)=O)N(CC1CCCCC1)S(=O)(=O)c1ccc(Cl)cc1 | 
0.35 nM | CC(C)C[C@H](C(N)=O)N(Cc1ccccc1)S(=O)(=O)c1ccc(Cl)cc1 | 
0.59 nM | COc1cccc(CN([C@H](CC(C)C)C(N)=O)S(=O)(=O)c2ccc(Cl)cc2)c1 | 
0.39 nM | CC(C)C[C@H](C(N)=O)N(Cc1ccc(C(F)(F)F)cc1)S(=O)(=O)c1ccc(Cl)cc1 | 
0.35 nM | CC(C)C[C@H](C(N)=O)N(Cc1ccc(CCl)cc1)S(=O)(=O)c1ccc(Cl)cc1 | 
0.69 nM | CC(C)C[C@H](C(N)=O)N(Cc1ccc(OC(F)(F)F)cc1)S(=O)(=O)c1ccc(Cl)cc1 | 
0.67 nM | CC(C)C[C@H](C(N)=O)N(Cc1ccc(C#N)cc1)S(=O)(=O)c1ccc(Cl)cc1 | 
0.43 nM | CC(C)C[C@H](C(N)=O)N(Cc1ccc(F)cc1)S(=O)(=O)c1ccc(Cl)cc1 | 
0.58 nM | CC(C)C[C@H](C(N)=O)N(Cc1ccc(C(C)C)cc1)S(=O)(=O)c1ccc(Cl)cc1 | 
0.39 nM | CC(C)C[C@H](C(N)=O)N(Cc1ccc(C(C)(C)C)cc1)S(=O)(=O)c1ccc(Cl)cc1 | 
0.27 nM | CC(C)C[C@H](C(N)=O)N(Cc1ccc(N(C)C)cc1)S(=O)(=O)c1ccc(Cl)cc1 | 
0.44 nM | CC(C)C[C@H](C(N)=O)N(Cc1ccc(F)c(F)c1)S(=O)(=O)c1ccc(Cl)cc1 | 
0.62 nM | CC(C)C[C@H](C(N)=O)N(Cc1cc(F)cc(F)c1)S(=O)(=O)c1ccc(Cl)cc1 | 
0.52 nM | CCC[C@H](C(N)=O)N(Cc1ccc(OC)c(F)c1)S(=O)(=O)c1ccc(Cl)cc1 | inhibition in vivo at 200 µmol/kg (Mus musculus [2]): 41%; Stability (Liver): 0.3 nmol/min/mg; Stability (Liver microsomes): 0.3 nmol/min/mg; concentration at 3 h [4]: 380 nM; concentration at 3 h [5]: 840 nM; inhibition in vivo at 200 µmol/kg (Mus musculus [6]): 72%
0.68 nM | NC(=O)[C@@H](CC1CC1)N(Cc1ccc(C(F)(F)F)cc1)S(=O)(=O)c1ccc(Cl)cc1 | inhibition in vivo at 200 µmol/kg (Mus musculus [2]): 65%; Stability (Liver): 0.27 nmol/min/mg; Stability (Liver microsomes): 0.23 nmol/min/mg; concentration at 3 h [4]: 6300 nM; concentration at 3 h [5]: 3600 nM; inhibition in vivo at 200 µmol/kg (Mus musculus [6]): 78%
0.35 nM | C=CC[C@H](C(N)=O)N(Cc1ccc(OC)c(F)c1)S(=O)(=O)c1ccc(Cl)cc1 | 
